High-throughput results deposited in PubChem by several laboratories.
bCat KO growth = primary screen for growth suppressors in beta-catenin knockout HCT116 cells (colon tumor, human); HCT116 beta-catenin knockout viability, CellTiter-Glo, 60 h; stronger effect = lower value; viability, % at 10 µM; actives 1.5% (n = 140,000); AID 818, 2007;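 active = viability at or under a set limit, the compound median less 4 SD, cut at about 6% in these data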;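 also: 0% = Hyamine 1622 control at 20 µM and 100% = untreated cell control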
PMI act = activators of human PMI, primary screen, biochemical, fluorescence intensity, near-Km mannose 6-phosphate; Mannose-6-phosphate isomerase (Homo sapiens), P34949; purified human PMI, coupled resazurin fluorescence, 20 min; stronger effect = higher value; 1 = vehicle control, 0 substrate-free wells; activation factor at 20 µM; actives 0.005% (n = 190,000);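 active = activation factor of 2 or more at 20 µM, relative to plate controls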
Target sequence (P34949 whole entry, looked up): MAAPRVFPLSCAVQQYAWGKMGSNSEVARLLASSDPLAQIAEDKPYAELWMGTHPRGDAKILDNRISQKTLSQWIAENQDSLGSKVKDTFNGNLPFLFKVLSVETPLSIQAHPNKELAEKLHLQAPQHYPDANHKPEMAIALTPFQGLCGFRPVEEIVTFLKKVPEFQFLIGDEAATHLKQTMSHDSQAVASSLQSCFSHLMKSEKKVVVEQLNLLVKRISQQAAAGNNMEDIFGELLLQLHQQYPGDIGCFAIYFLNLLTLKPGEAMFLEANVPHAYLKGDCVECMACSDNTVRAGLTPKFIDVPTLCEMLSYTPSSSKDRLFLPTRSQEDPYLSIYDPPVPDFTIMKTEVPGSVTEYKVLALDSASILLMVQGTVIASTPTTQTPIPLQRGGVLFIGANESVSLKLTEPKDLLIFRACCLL
Lmaj promast = Leishmania major promastigote growth inhibition, primary screen | actives 9% (n = 200,000) | AID 1063, 2008 | inhibition, % at 10 µM | Leishmania major promastigotes, resazurin fluorescence viability; in the data active = inhibition above about 50%;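 also: promastigotes grown with compound for 44 hours at 28 °C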
HCT116 PTEN-null = growth suppression of PTEN-null HCT116, primary screen, cell-based, CellTiter-Glo | HCT116 PTEN-null viability, 60 h; stronger effect = lower value | actives 1.2% (n = 140,000) | viability, % at 10 µM;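 active = viability at or below a set limit, 4 SD under the median of all tested compounds, cut at about 3.7% in these data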;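 also: PTEN knockout HCT116 line with beta catenin targeted HCT116 as companion control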
PMI act satM6P = human PMI activators, high substrate, primary screen, biochemical, fluorescence intensity, near-saturating mannose 6-phosphate | Mannose-6-phosphate isomerase (Homo sapiens), P34949 | coupled PMI enzyme assay, resazurin fluorescence, 20 min; stronger effect = higher value; 1 = untreated enzyme, 0 = substrate-free blank | activation factor at 20 µM | actives 0.34% (n = 190,000);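 active = activation factor of 2 or more at 20 µM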
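Material: human phosphomannose isomerase with PGI, G6PDH, diaphorase coupling enzymes. Quantity: 15 ng/mL PMI. Medium: HEPES pH 7.4 buffer with MgCl2 and Tween-20. Reagent: Near-saturating mannose-6-phosphate, 1.0 mM. Compound: 20 µM single dose. Times: enzyme reaction with compound 20 min at room temperature. Detection: resorufin fluorescence at Ex 544/Em 590 nm.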
Active calls of the source: *; · = no result shown. This is a sample that favours compounds with a hit; in the whole collection about 9.6% have one here.

SMILES	bCat KO growth	PMI act	Lmaj promast	HCT116 PTEN-null	PMI act satM6P
CCN(CC)C(=O)c1sc2c(c1C)c(=O)n(-c1ccc(C)c(C)c1)c(=O)n2CC(=O)NCC1CCCO1 (stereo not drawn)	·	0.9	17	·	0.9
Cc1ccc(C(=O)Nc2ccnc(-c3ccncc3)n2)cc1	·	1	12	·	1.1
Cc1ccc2cccc(N=Cc3c(C)[nH]n(-c4ccccc4)c3=O)c2n1	2.8*	1	21	2.5*	1.1
CCOC(=O)c1c(C)n(C)c2ccc(O)c(CN(CC)CC)c12	59	0.8	62*	65	0.9
O=C1CC(NNc2ccccc2)C(=O)N1c1ccc(N2CCCCC2)cc1 (stereo not drawn)	·	1.8	-3	·	2.7*
COc1ccc(N(CC(=O)Nc2ccc(OC)cc2OC)S(=O)(=O)c2ccccc2)cc1	·	0.9	23	·	1
CCCN(Cc1ccccc1)C(=S)Nc1cccc(C(F)(F)F)c1	81	0.9	91*	83	1.1
C/C(=N\Nc1nc2ccccc2[nH]1)c1ccc(C)o1	82	0.9	65*	71	1
Cc1oc(-c2ccccc2Cl)nc1CN(Cc1ccccn1)C[C@@H]1CCC(=O)N1	·	1	-5	·	0.9
CC(C)Sc1nc2ccccc2[nH]1	·	1.2	5	·	1.3
CN1CCN(C(=S)NC(=O)c2ccco2)CC1	·	0.9	-9	·	0.8
CCOC(=O)N1CCC(=NNC(=O)COc2ccc(OC)cc2)CC1	102	0.9	-7	94	1
CC(=O)c1cc(C#N)c(SCCC(C)C)nc1C	98	0.8	-4	97	0.9
C(=N\Nc1nc(N2CCCCC2)nc(N2CCCCC2)n1)/c1c[nH]c2ccccc12	·	0.8	32	·	0.8
CCCn1c(O)c(N=NC(=O)c2ccco2)c2ccccc21	71	1.1	68*	64	1
CCc1nnc(NC(=O)CSc2nnc(-c3ccccc3O)n2-c2ccc(C)cc2C)s1	23	0.9	99*	24	1
CSc1nncc(/C(C)=N\Nc2ccccc2)n1	61	1.4	3	59	1.9
COc1cc(/C=C/C(=O)OCC(=O)c2c(N)n(C)c(=O)n(C)c2=O)ccc1OC(F)F	·	0.8	-8	·	1
CCN1CCN(c2ccc(NC(=O)CCc3c(C)nc4c(-c5ccc(F)cc5)c(C)nn4c3C)cc2)CC1	·	0.8	99*	·	0.9
CC1CC(C)CN(c2ccc(-n3cnnn3)cc2[N+](=O)[O-])C1 (stereo not drawn)	85	0.8	11	71	0.8
CCCC(=O)N1CCN(c2ccc(NC(=O)c3cccs3)cc2Cl)CC1	·	·	3	·	·
CC(C)(O)C#Cc1ccc(CN2CCN(C3CCCCC3)C(CCO)C2)s1 (stereo not drawn)	·	1	-4	·	1
Cc1ccc(S(=O)(=O)N2CCN(c3ccc4nnc(-c5ccccc5)n4n3)CC2)cc1	36	0.9	75*	52	0.9
COc1ccc(C(C(=O)NC2CCCC2)N(Cc2ccc(C)cc2)C(=O)c2ccn[nH]2)cc1OC (stereo not drawn)	89	1	-8	100	1.1
CC1(C)Cc2c(cnn2-c2ccccc2)-c2c1c1ccccc1n2CC(O)CCl (stereo not drawn)	72	1	100*	66	0.8
SMILES	bCat KO growth	PMI act	Lmaj promast	HCT116 PTEN-null	PMI act satM6P
CC(NCC(=O)Nc1cc(S(=O)(=O)N2CCCCCC2)ccc1Cl)c1ccccc1 (stereo not drawn)	·	0.9	17	·	1
O=C(N/N=C/c1ccc(-c2ccccc2[N+](=O)[O-])o1)[C@H]1C[C@@H]1c1ccccc1	93	0.6	90*	83	0.4
Cc1c(NC(=O)c2c(F)c(F)c(F)c(F)c2F)c(=O)n(-c2ccccc2)n1C	88	1	-8	90	1
CN1CCN(CC(=O)Nc2nc(-c3ccccc3)cs2)CC1	80	1	5	85	1
Cc1ccccc1-c1cc(C(=O)Nc2sc(C(=O)OC(C)C)c(C)c2C#N)c2ccccc2n1	14	0.4	40	10	0.7
COc1cccc(-c2nn(C)c3sc(C(=O)NCc4ccco4)cc23)c1	81	0.9	-1	64	0.9
COc1ccc(C2C3=C(CCCC3=O)Nc3nc(C(F)(F)F)nn32)cc1OC (stereo not drawn)	85	0.9	-7	87	0.9
COc1ccc(C(C(=O)NC2CCCCC2)N(Cc2cccs2)C(=O)Cc2c[nH]c3ccccc23)cc1 (stereo not drawn)	70	0.9	49	54	1
CCOC(=O)/C(=C\c1ccc(Cl)cc1)c1nc2sc(C)c(C)c2c(=O)[nH]1	89	0.8	100*	98	0.9
O=CN(Cc1ccco1)C1(C(=O)NC2CCCCC2)CCCCC1	82	1	-1	87	1
Cn1c(CSCc2ccc(Cl)cc2)nnc1SCC(=O)Nc1nc2ccccc2s1	97	1	-5	102	1
COc1cc(CNc2ccc(NC(C)=O)cc2)ccc1OCc1ccccc1C	·	1	73*	·	1
Cc1cc(C)c(S(=O)(=O)c2ccccc2C)c(SCC(C)C)n1	65	0.8	92*	77	0.8
CCOC(=O)C(Cc1ccc(O)cc1)NC(=O)CNC(=O)C(CC(C)C)NC(=O)OC(C)(C)C (stereo not drawn)	101	1	57*	96	1
Cc1ccc2nc(/C(C#N)=C\c3cc(C)n(-c4cccc([N+](=O)[O-])c4)c3C)[nH]c2c1	42	1	85*	51	1.2
CCCCN(CCCC)CC(O)CN(c1cc([N+](=O)[O-])ccc1OC)S(=O)(=O)c1ccccc1 (stereo not drawn)	67	1	71*	65	1.1
NS(=O)(=O)c1ccc(CCNC(=O)CCCCCn2c(=S)[nH]c3ccc(Br)cc3c2=O)cc1	·	1.1	-4	·	1.1
COc1cccc(C(=O)N(Cc2cc3cc(C)ccc3[nH]c2=O)CC2CCCO2)c1 (stereo not drawn)	102	1	75*	94	1
Cc1ccc(C(=O)NC(NCc2ccco2)C(Cl)(Cl)Cl)cc1 (stereo not drawn)	89	0.8	60*	88	0.9
Cc1ccc(-c2nn3c(C)nnc3s2)cc1NC(=O)c1ccc(-c2ccc(Cl)cc2Cl)o1	2.3*	1.1	-3	3.2*	1
COc1ccc(NC(C#N)c2ccccc2OCc2ccccc2)cc1 (stereo not drawn)	34	0.8	9	38	0.7
CSc1nc2ccc(NC(=O)c3cc4ccccc4o3)cc2s1	93	1	-8	88	1
Nc1c(C(=O)OCC2CCCO2)c2nc3ccccc3nc2n1-c1ccc2c(c1)OCCO2 (stereo not drawn)	85	0.9	54*	86	1
CCn1c(SCC(=O)O)nnc1-c1ccccc1OC	·	·	-6	·	·
